Compound activity deposited in PubChem BioAssay by The Scripps Research Institute Molecular Screening Center.
A selection: hits, their analogues and other compounds. The true share with any hit is near 4.5%.
TAAR1 antagonist – human TAAR1 antagonism; Q96RJ0; CHO RD-HGA16 TAAR1, Fluo-8 calcium fluorescence, antagonist; inhibition, % at 3 µM; 360,000 tested, 1.5% active; AID 624466;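 active means inhibition above a per-plate cutoff, the mean inhibition of test compounds on that plate plus 3 SD, cut at about 49% in these data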;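 further: 0% = DMSO plus EC80 beta-PEA response and 100% = DMSO alone without agonist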
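Test system: hTAAR1-expressing CHO RD-HGA16 cells, Gα16-coupled; Probe or stimulus: EC80 β-phenethylamine stimulus; Compound dosing: single nominal final test compound concentration of 3 µM; Timing: 140 s kinetic read after compound, 140 s after agonist; Signal: Fluo-8 calcium-sensitive fluorescence; Measure: % inhibition of agonist calcium response; Controls: DMSO and EC80 PEA controls.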
CHO parental Ca – counter-screen: ATP calcium response change in parental CHO cells; parental CHO-K1, ATP-induced calcium, Fluo-8 fluorescence; inhibition, % at 5.6 µM; 330,000 tested, 0.63% active; AID 463079;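 active means inhibition above that plate's mean sample inhibition plus 3 SD, cut at about 26% in these data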;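 further: 0% = ATP-challenged DMSO wells and 100% = DMSO wells without ATP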
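Material: Parental CHO cells | Reagent: ATP | Compound dosing: Single nominal dose of 5.6 µM per compound | Detection: Intracellular calcium via Fluo-8 no-wash fluorescent dye | Read-out: % inhibition of ATP-induced calcium mobilization | Benchmarks: Low control ATP plus DMSO, high control DMSO only | Replicates: Singlicate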
TAAR1 agonist – agonists of human TAAR1; Q96RJ0; CHO RD-HGA16 TAAR1, Fluo-8 calcium fluorescence; vehicle wells 0%, saturating PEA agonist 100%; activation, % at 3 µM; 360,000 tested, 0.99% active; AID 624467;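 active means activation above the mean activation of all test compounds in the run plus 3 SD, cut at about 38% in these data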
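test system = CHO RD-HGA16 cells carrying human TAAR1 plus Gα16 | schedule = 17-24 h seeding, 75 min 37 °C dye, 30 min RT | compound dosing = 3 µM single concentration | control set = DMSO and PEA EC100 | replicates = n 1 | signal = Fluo-8 fluorescence, 5 s baseline then 140 s kinetic read | measure = percent activation vs PEA EC100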
OX1R antag-1 – OX1R (human) antagonism; O43613; OX1R-expressing cells, FRET antagonist read-out; inhibition, % at 6.6 µM; 330,000 tested, 1.8% active; in the data active means inhibition mostly above about 38%, no sharp cut-off; inactive means mostly below about 40%;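 further: 0% = agonist challenge alone and 100% = reference antagonist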
Target sequence (O43613 whole entry, looked up): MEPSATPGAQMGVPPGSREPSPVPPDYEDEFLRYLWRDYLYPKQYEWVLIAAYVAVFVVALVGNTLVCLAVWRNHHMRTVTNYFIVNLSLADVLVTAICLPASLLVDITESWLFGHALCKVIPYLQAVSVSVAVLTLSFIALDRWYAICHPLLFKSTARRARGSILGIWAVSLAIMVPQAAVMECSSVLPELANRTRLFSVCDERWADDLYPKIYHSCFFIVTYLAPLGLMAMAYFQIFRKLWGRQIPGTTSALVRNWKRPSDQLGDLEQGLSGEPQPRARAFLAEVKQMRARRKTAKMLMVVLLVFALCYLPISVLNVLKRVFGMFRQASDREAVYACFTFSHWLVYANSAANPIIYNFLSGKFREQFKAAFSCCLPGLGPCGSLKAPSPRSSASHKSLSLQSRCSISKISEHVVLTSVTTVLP
OX1R antag-2 – human HCRTR1 antagonism; O43613; CHO/OX1R cells, Fluo-8 calcium fluorescence, orexin A; inhibition, % at 5 µM; 330,000 tested, 0.43% active;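 active means inhibition above its plate's threshold, mean inhibition of all tested compounds on the plate plus 3 SD, cut at about 37% in these data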;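 further: 0% = orexin A challenge wells and 100% = SB-334867-A antagonist wells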
GPR7 antagonist – antagonists of human GPR7 (neuropeptides B/W receptor 1); GPR7-expressing cells, fluorescence antagonist assay; inhibition, % at 4.4 µM; 290,000 tested, 1.1% active; in the data active means inhibition above about 16%, passing the limit was not always enough;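 further: cells stimulated with the agonist NPW; 0% = agonist with vehicle and 100% = vehicle without agonist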
Target sequence (P48145 whole entry, looked up): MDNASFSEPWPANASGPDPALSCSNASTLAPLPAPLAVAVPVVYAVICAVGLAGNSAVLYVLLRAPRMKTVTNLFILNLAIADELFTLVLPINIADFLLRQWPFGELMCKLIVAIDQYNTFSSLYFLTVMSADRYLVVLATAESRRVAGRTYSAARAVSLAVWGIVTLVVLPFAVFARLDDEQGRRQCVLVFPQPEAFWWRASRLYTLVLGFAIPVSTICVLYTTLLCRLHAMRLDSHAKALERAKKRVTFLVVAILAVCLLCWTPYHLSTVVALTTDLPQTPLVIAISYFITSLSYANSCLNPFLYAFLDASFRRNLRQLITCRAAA
* hit, by the source's call; . = not tested or not shown.

SMILES | TAAR1 antagonist | CHO parental Ca | TAAR1 agonist | OX1R antag-1 | OX1R antag-2 | GPR7 antagonist
CCNC(=O)C1(C)CCCN(C(=O)c2ccccc2Br)C1 (centres undefined) | -17.2 | . | 0.8 | . | . | .
Cc1ccc(C(=O)N/C(=C\c2ccc([N+](=O)[O-])cc2)C(=O)NCCc2ccccc2)cc1 | 14.3 | 17.8 | 43.1* | 10.1 | 1.4 | -6.4
CC1(C)C(C=C(Cl)Cl)C1C(=O)N/N=C/c1ccccc1F (centres undefined) | 4.2 | -12.6 | 1.9 | 13.9 | -23.1 | -14.3
CSc1ccc(S(=O)(=O)NCC(=O)OCC(=O)NCC2CCCO2)cc1[N+](=O)[O-] (centres undefined) | 0.8 | -13.1 | 0.2 | 56.2* | 3.4 | .
CCCC(C)(C)C(=O)N1CCC1(C)C(=O)Nc1cccc2ccccc12 (centres undefined) | -18.6 | . | 6.7 | . | . | .
O=C(CSc1ccc(-c2cccc([N+](=O)[O-])c2)nn1)N1CCCC1 | -24.1 | -14.9 | 0.1 | 71.8* | -15.6 | 2.2
CCC(C)Sc1ccc(-c2nc3ccc(C)cn3c2NCc2ccccc2)cc1OC (centres undefined) | . | 35.4 | . | 55.6 | 56.3* | .
Cc1cc(-c2n[nH]c(=S)n2Cc2ccccc2)cs1 | -0.1 | -16.4 | 1.1 | 0.0 | -23.1 | 22.1*
CCN(CC(=O)Nc1ccc(OC)cc1)C(=O)c1cc(-c2cccs2)nn1-c1ccccc1 | 61.6* | -8.3 | 9.8 | 8.9 | -8.4 | .
CN1C/C(=C/c2cccnc2)C(=O)/C(=C/c2cccnc2)C1 | -7.0 | -6.1 | 0.8 | 18.4 | -11.7 | -2.9
O=C(NS(=O)(=O)Nc1ccccc1)C1=C(N2CCCC2)COC1=O | -16.8 | 7.8 | 4.0 | 1.2 | 4.0 | .
CCC(=O)NC(Nc1sc2c(c1C(=O)OC)CCCC2)(C(F)(F)F)C(F)(F)F | 63.6* | 45.6* | 39.8* | 26.9 | 7.2 | -3.0
Cc1ccc(C(C)C)c(OCC(O)CN2CCc3ccccc3C2)c1 (centres undefined) | -4.6 | 30.1* | 19.8 | 19.7 | -14.4 | -12.4
O=C(CCN1C(=O)/C(=C/c2ccccc2Cl)SC1=S)Nc1cccnc1 | 50.3* | 5.9 | 9.9 | 42.9 | 1.7 | -12.9
COc1ccc(C(=O)CSc2nnc(-c3cccs3)n2-c2ccccc2)cc1 | -5.1 | -4.3 | 4.0 | 24.9 | -18.7 | 6.5
Cc1cccc(NC(=O)CN2C(=O)S/C(=C\c3ccc(O)c([N+](=O)[O-])c3)C2=O)c1 | -26.9 | -10.7 | 3.0 | 44.5 | -9.3 | 1.8
CC(=O)c1ccc(N2CCN(C(=O)Cc3n[nH]c(=O)c4ccccc34)CC2)cc1 | -22.6 | -3.1 | 0.1 | 6.1 | -0.2 | 0.6
Cc1ccc(NC(=O)CSc2n[nH]c(C)c2[N+](=O)[O-])cc1C | 3.2 | 24.2 | 15.7 | 15.6 | 18.9 | -11.0
CCS(=O)(=O)N1CCN(c2ccccc2F)CC1 | 4.8 | -9.1 | 1.6 | 3.3 | -5.0 | -8.1
Cc1cccc2sc(N3CCN(C(=O)C4COc5ccccc5O4)CC3)nc12 (centres undefined) | 42.4 | -10.8 | 49.9* | 3.4 | -22.6 | .
COc1ccc(CNC(=O)CCNS(=O)(=O)c2cccc3nsnc23)cc1 | 9.1 | -6.1 | 0.7 | 45.6 | -14.8 | -12.5
Cc1cc(C(=O)CN2C(=O)C(=O)N(Cc3ccccc3)C2=O)c(C)n1CC1COc2ccccc2O1 (centres undefined) | 21.2 | 20.0 | 10.9 | 12.0 | -8.1 | 0.8
CCN(CC(=O)Nc1cc(Cl)ccc1C)C(=O)c1ccc2c(c1)NC(=O)C(C)S2 (centres undefined) | -6.2 | -21.4 | 6.1 | 7.6 | -40.2 | .
COc1ccccc1NC(=O)Cn1nnc(-c2ccccc2NS(=O)(=O)c2ccccc2)n1 | 56.6* | 17.8 | 3.0 | 33.1 | 15.3 | -3.3
Cc1ccc(NC(=O)COc2ccccc2C(N)=O)cc1S(=O)(=O)N1CCCCCC1 | 37.2 | 27.9 | 15.0 | 22.6 | 53.0* | .
SMILES | TAAR1 antagonist | CHO parental Ca | TAAR1 agonist | OX1R antag-1 | OX1R antag-2 | GPR7 antagonist
COC(=O)CC1C(=O)NCCN1C(=O)c1cc(OC)c(OC)cc1OC (centres undefined) | -7.3 | 29.8* | 1.7 | -6.3 | -14.6 | 2.9
c1ccc(-c2nc(NC3CCCC3)c3ccccc3n2)cc1 | 10.6 | -21.2 | 5.8 | 49.4* | -43.8 | 0.1
CC(C)(C)C(C(=O)n1cccc1C#N)c1ccccc1 (centres undefined) | 33.7 | -11.6 | 20.1 | 2.5 | 14.5 | .
Cn1ccnc1C(=O)c1ccc(NN)c([N+](=O)[O-])c1 | 1.1 | -16.2 | -0.6 | 52.7* | -36.5 | -16.4
O=C1Nc2ccccc2N(O)N1c1cc(-c2ccc(Cl)cc2)[nH]n1 | 6.1 | 3.7 | 7.4 | 3.5 | -4.9 | 5.3
Cc1cc(C)nc(NC(=O)/C=C/c2ccccc2Cl)c1 | 15.0 | -22.2 | -0.8 | 48.4 | -7.5 | -6.6
Cn1c(Sc2ccc(C(=O)O)cc2[N+](=O)[O-])nnc1-c1ccccc1 | -7.9 | -0.4 | 12.4 | 56.7* | -5.8 | -7.3
Cn1c(=O)c2[nH]c(N=NNc3ccccc3F)nc2n(C)c1=O | -29.1 | -11.6 | 0.0 | 10.0 | 3.5 | -16.9
N#Cc1ccc(OCC(=O)NCC(c2cccs2)N2CCOCC2)cc1 (centres undefined) | -10.2 | -4.2 | 7.5 | 19.3 | -17.9 | -4.8
C=CCn1c(SCCC)nc(O)cc1=O | -17.0 | -14.1 | 60.5* | 0.2 | -12.8 | -3.1
CC(Oc1ccc(F)cc1)C(=O)Nc1ccc(S(=O)(=O)NC2=NCCCCC2)cc1 (centres undefined) | 19.8 | 0.7 | 44.2* | 1.3 | 6.7 | .
O=C(Nc1cccn(Cc2ccc(F)cc2)c1=O)NC1CCCCC1 | -8.1 | -21.4 | 39.1* | 30.8 | -27.4 | -6.8
CCCc1cc(C(=O)N2CCCC(C(=O)c3cc(C)c(OC)c(C)c3)C2)n(C)n1 (centres undefined) | -26.1 | -28.7 | 0.0 | 36.8* | -5.0 | -16.4
CSCCC(NC(=O)c1ccc([N+](=O)[O-])cc1Cl)C(=O)OC(C)C(=O)NCc1ccco1 (centres undefined) | -22.0 | -15.6 | -0.9 | 49.4* | -22.8 | .
COC(C(=O)N/N=C(\C)c1ccc(C(C)(C)C)cc1)c1ccccc1 (centres undefined) | -15.3 | . | 0.8 | . | . | -5.0
O=C1CCN(c2ccccc2)N1 | -16.3 | . | 0.2 | . | . | .
CCn1c2ccccc2c(=O)c2ccccc21 | -7.3 | 13.8 | 2.3 | 66.5* | -9.7 | -6.0
C[C@H](CO)N1C[C@H](C)[C@@H](CN(C)S(=O)(=O)c2ccc(F)cc2)Oc2cc(Br)ccc2S1(=O)=O | 40.2 | . | 8.0 | . | . | .
CNc1ccccc(-c2ccc3ccccc3n2)c1=O | -0.4 | -2.3 | -0.6 | 27.8 | -9.0 | -0.5
Cc1csc(=O)n1CC(=O)OCc1nnc(-c2ccc([N+](=O)[O-])cc2)o1 | 0.1 | -1.8 | 6.9 | 36.6* | 1.0 | .
O=C(Nc1cccc(Cl)c1)Nc1nc(-c2ccccc2)cs1 | -0.7 | 37.3* | 16.0 | 45.8 | 33.6 | -1.7
Cc1ccc2nc(SCC(=O)NC3CCCc4ccccc43)[nH]c2c1 (centres undefined) | -5.3 | -32.9 | -0.7 | 73.0* | 11.6 | -7.6
COc1ccc(C2=Nn3c(nnc3-c3ccccc3F)SC2)cc1OC1CCOC1 (centres undefined) | 28.0 | -18.9 | 7.0 | 12.8 | -11.8 | .
COC(=O)[C@H](CC(C)C)N(Cc1ccccc1)S(=O)(=O)N(Cc1ccccc1)[C@@H](CC(C)C)C(=O)OC | 2.9 | 14.8 | 1.5 | 8.3 | 16.6 | .
